# Assay results reported in the EternaBench riboswitch data.
# Tested on: MS2 coat protein
# Experiment: apparent Kd, MS2 coat protein; higher = weaker binding; RNA-MaP array; FMN 200 µM where present
# In short: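 On Illumina sequencing-chip clusters, designs were transcribed by stalled E. coli RNA polymerase and titrated with SNAP-549-labelled MS2 coat protein (0.7 or 1.5 nM, doubling to 3 µM), without and then with constant ligand, in 100 mM Tris-HCl pH 7.5, 80 mM KCl, 4 mM MgCl2, BSA, DTT, yeast tRNA and Tween-20. Apparent Kd is the median of filtered per-cluster curve fits to green signal normalised to red-channel RNA signal and control-cluster median Fmax.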
# [1] = designed as: ON switch for flavin mononucleotide, no ligand
# [2] = ligand present: flavin mononucleotide, designed as: ON switch for flavin mononucleotide
# [3] = designed as: OFF switch for flavin mononucleotide, no ligand
# [4] = ligand present: flavin mononucleotide, designed as: OFF switch for flavin mononucleotide
Sequence,apparent Kd [1] [nM],apparent Kd [2] [nM],apparent Kd [3] [nM],apparent Kd [4] [nM]
AAAAAAAAAACUCAGGAUAUAGAUAAUUGAACAUGAGGAUCACCCAUGUAGUGAAAAAAAAAAAAUUAGAAGGGAGGAAAAAAAAA,67.8,58.8,–,–
AAAAAAAAAAGACAGGAUAUACAAUAUAUUACAUGAGGAUCACCCAUGUUUUUUUUUUAAUUAAAGUAGAAGGGUCAAAAAAAAAA,52.2,40,–,–
AAAAAAAAAAGUCAGGAUAUACAAAUUUUUACAUGAGGAUCACCCAUGUUAAAGAAAAAAAAAAAGUAGAAGGGACAAAAAAAAAA,25.1,14.9,–,–
AAAAAAAAAUCUCAGGAUAUAGAUUAUAGAACAUGAGGAUCACCCAUGUAGUGAAAGAAGAAAAACUAGAAGGGAGGAAAAAAAAA,100,66.6,–,–
AAAAAAAGAUCACAGGAUAUACGAAAAAAAACAUGAGGAUCACCCAUGUAAAAAAAAAAAAAAAAGUAGAAGGGUGAUCCAAAAAA,160,279,–,–
AAAAAACAUGAGGAUCACCCAUGUCAAAAGACGUGAGGAUAUGUACAGACUUCGGUCUGUACAGAAGGCAUGUCAA,30.1,16.5,–,–
AAAAAACAUGAGGAUCACCCAUGUCGAAAGACAUGAGGAUAUGUGUGGAAACCAUACUAUACAGAAGGCAUAAAAA,37.8,371,–,–
AAAAAACAUGAGGAUCACCCAUGUCUUCGGACGUGAGGAUAUGUACAGACUUCGGUCUGUACAGAAGGCAUGUCAA,212,25.9,–,–
AAAAAACAUGAGGAUCACCCAUGUGAGGAUAUAGGAAAAAAAAAAAAAAAAAAAAAAACUAGAAGGCACAAAAA,–,–,55.4,74.6
AAAAAACAUGAGGAUCACCCAUGUGAGGAUAUCCAAAAGUCAAAGAAAAAGACGAAAAGGAGAAGGCACAAAAA,–,–,72.8,84.8
AAAAAACAUGAGGAUCACCCAUGUGAGGAUAUCCAAAAGUUAAAGAAAAAGACGAAAAGGAGAAGGCGCAAAAA,–,–,109,82
AAAAAACAUGAGGAUCACCCAUGUGAGGAUAUCUGUAUUCAAUCCUCGGAUUGAAUACAGAGAAGGCACAUGGG,–,–,26.6,26.9
AAAAAACAUGAGGAUCACCCAUGUGAGGAUAUGCAAAAAAAAAAAAAAAAAUAAAAAAGCAGAAGGCACAAAAA,–,–,63.4,86.2
AAAAACCGAGGAUAUACAUGAGGAUCACCCAUGUCAAAAAAAAAAAAAAAAAAAAAAGGUAGAAGGCGGAAAAA,–,–,64.3,57.9
AAAAACUAAGGAUAUACAUGAGGAUCACCCAUGUAAAAAAUGCAUGGGAAAACCUCAUGUAGAAGGUAGAAAAA,–,–,20.6,17.2
AAAAAGUCAGGAUAUAGCAAAGGUCACGAAAGUGACAAAGGCUAGAAGGGACAUGAGGAUCACCCAUGUAAAAA,–,–,31,39.1
AAAAAGUCAGGAUAUAUCAAAAAAAAAGAAAAAAAAAAAAGAUAGAAGGGACAUGAGGAUCACCCAUGUAAAAA,–,–,50.9,42.1
AAAAAGUCAGGAUAUGCGAAGGCGUCUGAUAGACGAGGCUAGCAGAAGGGACAUGAGGAUCACCCAUGUAAAGA,–,–,27.2,55.1
AAAAAGUCAGGAUAUUCGGAAGGGAAAGCGCAAACCCAACCGAAGAAGGGACAUGAGGAUCACCCAUGUAAAAA,–,–,26.7,39

Sequence,apparent Kd [1] [nM],apparent Kd [2] [nM],apparent Kd [3] [nM],apparent Kd [4] [nM]
AAAAAGUGAGGAUAUACGGUGUGGAGUAGACACAACCAGACGUAGAAGGCACAUGAGGAUCACCCAUGUCCAAA,–,–,24.1,21.4
AAAAAGUGAGGAUAUGCUGCUCGUCACUUGCGUGAUGAGUAGCAGAAGGCACAUGAGGAUCACCCAUGUGGGAA,–,–,82.6,170
AAAACAUACCGAGGAUAUUCAUAUAAUAAAUAAACAUGAGGAUCACCCAUGUGGCGAAAGCCUAGGGAGAAGGCGGAAUGCUAA,149,31.8,–,–
AAAACAUGAGGAUCACCCAUGUAAAGAUCGGUUAAUAGAGGUGAGGAUAUACGAACUUAAAGGUAGUAGAAGGCACUGGGUACA,47.1,35.5,–,–
AAAACAUGAGGAUCACCCAUGUAAAGAUCGGUUGAUGAAGGUGAGGAUAUACAAAACUUUAUGGAGUAGAAGGCACUGGGUUGA,109,59.3,–,–
AAAACAUGAGGAUCACCCAUGUUUAGAUCGGUCGAUUGAGGUGAGGAUAUACUAAGUUAAGGCUGGUAGAAGGCACUGGGUACA,62,43.6,–,–
AAAACGAUGUGAGGAUAUCACCGCUGUGACGGCUGAGAAGGCACAUGAGGAUCACCCAUGUGCAGGCGUGUGUGGGUAAUCCUA,–,–,109,94.8
AAAACGUGAGGAUAUGCACCCACCAAGGUUUUUCGGGUACGACAUGAGGAUCACCCAUGUAGAAGGCACGCAAA,–,–,27.6,21.2
AAAAGACAUGAGGAUCACCCAUGUCAAAACAUAGGAGGAUAUGUCUUGAAAAAAGACUUGACAGAAGGCCUUUGUC,17.9,15.8,–,–
AAAAGACAUGAGGAUCACCCAUGUUAAGACGUGGGAGGAUAUGCAUGGCAAACAUGCUGUGCAGAAGGCCCGUGUC,58.4,23.1,–,–
AAAAGGCUAGGAUAUACAUGAGGAUCACCCAUGUGAGGGCACGGCCGGCGCGGGCCCGGUAGAAGGAGUCAAAA,–,–,18.4,17.6
AAAAGUAGAGGAUAUACAUGAGGAUCACCCAUGUAGAAAGGAAGUAUAUAUAUGGCGUGUAGAAGGCUGCAUGA,–,–,34.5,32.2
AAAAUGUAAGGAUAUGGCCGGGACCCAGGGUUUGGACCCGGCUAGAAGGUACAUGAGGAUCACCCAUGUAAGAA,–,–,16.4,23
AAAAUGUCAGGAUAUGCGAAGGCGUCUGACGGACGAGGAUUGCAGAAGGGACAUGAGGAUCACCCAUGUAAAAA,–,–,54.5,138
AAAAUUUAUUGAGGAUAUUCAUACACUGCAUACGGAGAAGGCAAACAAUCAUGAGGACAUGAGGAUCACCCAUGUUGUGACCAU,18.9,15.8,–,–
AAACAAAGGUGGAAACGGGAACCACAUGAGGAUCACCCAUGUAAGGAUAUCGACCAGCGGUGCGGCGAGAAGGUACAUAGGAAC,–,–,20.3,29.7
AAACACGGACAUGAGGAUCACCCAUGUGGCGAAAGCCUUGGGAGAAGGCCGUAUGCAAAGCAUACGGAGGAUAUCCAUACCGUG,18.1,6.34,–,–
AAACAUGUCCGAGGAUAUCUGAGAUUAUUUUCAAGAGAAGGCGGACAUGAGGAUCACCCAUGUCUCUCCUCAUCAACUCCAAAU,–,–,8.61,54.5
AAACAUGUCCGAGGAUAUCUGGAAACAUUUUCAAGAGAAGGCGGACAUGAGGAUCACCCAUGUCUCUCCUCAUCAACUACAAUU,–,–,8.31,58.1

Sequence,apparent Kd [1] [nM],apparent Kd [2] [nM],apparent Kd [3] [nM],apparent Kd [4] [nM]
AAACAUGUCCGAGGAUAUCUGGAAACAUUUUCAAGAGAAGGCGGACAUGAGGAUCACCCAUGUCUCUCCUCAUCAACUACAUAU,–,–,8.09,59.4
AAACAUGUCCGAGGAUAUCUGGAAACAUUUUCAAGAGAAGGCGGACAUGAGGAUCACCCAUGUCUCUCCUCAUCAAGUCCAAGU,–,–,8.47,46.2
AAACAUGUCCGAGGAUAUCUGGAAACAUUUUCAAGAGAAGGCGGACAUGAGGAUCACCCAUGUCUCUCCUCAUCCACUACAAAU,–,–,9.59,60.6
AAACAUGUCCGAGGAUAUCUGGAAACUUUUUCAAGAGAAGGCGGACAUGAGGAUCACCCAUGUCUCUCCUCAUCAAAUCCAAGU,–,–,7.94,50.3
AAACCACAUGAGGAUCACCCAUGUGAGGAUAUGAUACUAUGUACUUCGGUACAUAGUAUCAGAAGGCAUAUGAA,–,–,24.6,25.1
AAACCGCAAGGAUAUUGUGGCGCUGACAUGAGGAUCACCCAUGUGGUGCUAGUCCCGCUGCGAGAAGGUGUGUAAA,–,–,12.4,26.8
AAACUGCCACAUGAGGAUCACCCAUGUAAAUAAAGUAUUUGGAGAAGGGCGAUAGCAAAGCUAUCGCAGGAUAUUCUCAGGCAG,20.3,15.3,–,–
AAAGAGUCAGGAUAUUCGUAUAGAGUAGCGCGACUCUAUACGAAGAAGGGACAUGAGGAUCACCCAUGUAAAAA,–,–,28.1,45.6
AAAGCAACAUGAGGAUCACCCAUGUAGGAUAUCGCUAUUGUAAUCAUGAAACAUGAUUACAAUAGCGAGAAGGACAUAUGCGGG,–,–,42.5,45.2
AAAGCACGAGGAUAUACAUGAGGAUCACCCAUGUAUAACCAACAUAGGUGAUCCUCAUGUAGAAGGCGUGCAAA,–,–,18.6,18.4
AAAGGACGAGGAUAUACAUGAGGAUCACCCAUGUAAAAAGCGUAGCAAAAGUGCUUAUGUAGAAGGCGUCCAAA,–,–,21.9,59.2
AAAGGACGAUUAGGAUAUUCGGUUCAAGGUAAAGAAGAAGGAAUCGUUCCAUACUUAACAUGAGGAUCACCCAUGUGGGUCUAG,–,–,34.9,29.5
AAAGUGUGAAGCAGGGUGCUACAUGAGGAUCACCCAUGUCGGAGAAGGGCGCCGUUUCGCAGGGUGUAGGAUAUCUGGCGUGCA,–,–,132,109
AAAUAAAACGAUCGGCGAUCCAUACAUGAGGAUCACCCAUGUAGAAGGCACUCUACAAAGUAGAGUGAGGAUAUACGAGAUCGA,–,–,7.13,95.5
AAAUAAACUAGCAUAAUAACCUCACAUGAGGAUCACCCAUGUCAGGAUAUCUGUCCUAAAAGGACAGAGAAGGGACGUGCUAGG,–,–,5.68,6.95
AAAUAGAAUGAGGAUAUCGUAUUAUAUUUAGUACGAGAAGGCAUUACAUGAGGAUCACCCAUGUUUUGUUGGGA,–,–,21.8,57.9
AAAUAGCGAGGAUAUACAUGAGGAUCACCCAUGUGGACUGAUGUCGCAUGUUUCAGUGGUAGAAGGUGCUCAAA,–,–,136,299
AAAUAGUUACAGAAGGGCAUUUAUAAUUAUCAUUACUCUUACUAUGUUUGCAGGAUAUGUUUAACAUGAGGAUCACCCAUGUAC,20.4,14.1,–,–
